Published values of several laboratories.
Compare with care: the assays were run in different laboratories.
Cell line: Vero
Effect on: cell growth or viability

| SMILES | method | time | IC50 |
| --- | --- | --- | --- |
| CO[C@H]1[C@H](O[C@H]([C@H]2O[C@@H](n3ccc(=O)[nH]c3=O)[C@H](O)[C@@H]2O)[C@H](NCCCNC(=O)[C@@H](NC(=O)[C@@H](NC(=O)N[C@H](C(=O)O)C(C)C)[C@@H]2CCN=C(N)N2)[C@@H](O)C(C)C)C(=O)O)O[C@H](CN)[C@H]1O | WST-1 |  | > 35 µM |
| O=C1[C@H](CC[C@H](O)c2ccc(F)cc2)[C@@H](c2ccc(O)cc2)N1c1ccc(F)cc1 | MTT | 72 h | 36.5 µg/mL |
| CO[C@H]1[C@H](O[C@H]([C@H]2O[C@@H](n3ccc(=O)[nH]c3=O)[C@H](O)[C@@H]2O)[C@H](NCCCNC(=O)[C@@H](NC(=O)[C@@H](NC(=O)N[C@H](C(=O)O)C(C)C)[C@@H]2CCN=C(N)N2)[C@@H](OC(=O)CCCCCCCCCCCCN(O)C(=N)N)C(C)C)C(=O)O)O[C@H](CN)[C@H]1O | WST-1 |  | > 35 µM |
| C/C(=N/NC(=O)c1cn(-c2ccccc2)nc1-c1ccccc1)c1c(O)cc(C)oc1=O | MTT | 48 h | 664 µM |
| O=C1C[C@@H](c2ccccc2)Oc2c(Cc3ccccc3O)c(O)c(Cc3ccccc3O)c(O)c21 | MTT | 72 h | 48.7 µM |
| C[C@@H]1C[C@H]2[C@@H]3CCC4=CC(=O)C=C[C@]4(C)[C@@]3(F)[C@@H](O)C[C@]2(C)[C@@]1(O)C(=O)CO | MTT | 48 h | 80.1 µM |
| NC1=NC(=NS(=O)(=O)c2ccc(N)cc2)NC(=O)C1N=Nc1ccccc1C(=O)O (stereo not shown) | MTT | 72 h | 57.4 µM |
| C/C(=N/NC(=O)c1cn(-c2ccccc2)nc1-c1ccc(Cl)cc1)c1c(O)cc(C)oc1=O | MTT | 48 h | 102 µM |
| NC1=NN(C(=O)C=Cc2ccccc2)C(=O)C1N=Nc1ccccc1C(=O)O (stereo not shown) | MTT | 72 h | 59.7 µM |
| COc1cccc2c1C(=O)c1c(O)c3c(c(O)c1C2=O)C[C@@](O)(C(=O)CO)C[C@@H]3O[C@H]1C[C@H](N)[C@H](O)[C@H](C)O1 | MTT | 72 h | 2.1 µM |
